Values after ≈ are worked out from the molar mass of the structure shown.
How the values were obtained:
Type in all cases: functional, Salmonella enterica subsp. enterica serovar Typhimurium
Salmonella typhimurium [1] = assay: Antimicrobial activity against Salmonella enterica serovar Typhimurium CS3 tolC::Kan with GyrA S83F, D87N, parC S80I mutation
Procedure, shortened: (§1)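 MICs measured by broth microdilution on the Sensititre automated system and interpreted by CLSI broth microdilution standards. Ciprofloxacin was also tested by agar dilution, widening the range to 0.0075–128 μg/ml. Quality control strains were E. coli ATCC 25922 and 35218, E. faecalis ATCC 29212, S. aureus ATCC 29213 and P. aeruginosa ATCC 27853.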

Salmonella typhimurium [2] = assay: Antimicrobial activity against Salmonella enterica serovar Typhimurium CHS14 gyrA+ with GyrA D87G mutation; procedure, shortened: as §1
Salmonella typhimurium [3] = assay: Antimicrobial activity against Salmonella enterica serovar Typhimurium CS1 tolC::Kan with GyrA S83F, D87N, ParC S80I mutation; procedure, shortened: as §1
Salmonella typhimurium [4] = assay: Antimicrobial activity against Salmonella enterica serovar Typhimurium CS1 acrAB::Kan with GyrA S83F, D87N, ParC S80I mutation; procedure, shortened: as §1
Salmonella typhimurium [5] = assay: Antimicrobial activity against Salmonella enterica serovar Typhimurium S21; procedure, shortened: as §1
Salmonella typhimurium [6] = assay: Antimicrobial activity against Salmonella enterica serovar Typhimurium CHS14 acrAB::Kan with GyrA D87G mutation; procedure, shortened: as §1
Salmonella typhimurium [7] = assay: Antimicrobial activity against Salmonella enterica serovar Typhimurium CHS38 with GyrA D87G mutation; procedure, shortened: as §1
Salmonella typhimurium [8] = assay: Antimicrobial activity against Salmonella enterica serovar Typhimurium CHS38 tolC::Kan with GyrA D87G mutation; procedure, shortened: as §1
Salmonella typhimurium [9] = assay: Antimicrobial activity against Salmonella enterica serovar Typhimurium S21 acrAB::Kan
Procedure, shortened: (§2)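 MICs by automated broth microdilution panels, interpreted to CLSI broth microdilution standards. Ciprofloxacin additionally tested by agar dilution across 0.0075 to 128 μg/ml. Quality control strains: E. coli ATCC 25922 and 35218, Enterococcus faecalis ATCC 29212, S. aureus ATCC 29213, P. aeruginosa ATCC 27853. Test strains are kanamycin-marked deletion mutants of ground-beef isolate S21.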

Salmonella typhimurium [10] = assay: Antimicrobial activity against Salmonella enterica serovar Typhimurium CS9 with GyrA S83F, D87N, ParC S80I mutation; procedure, shortened: as §1
Salmonella typhimurium [11] = assay: Antimicrobial activity against Salmonella enterica serovar Typhimurium CS9 acrAB::Kan with GyrA S83F, D87N, ParC S80I mutation; procedure, shortened: as §1
Salmonella typhimurium [12] = assay: Antimicrobial activity against Salmonella enterica serovar Typhimurium CHS18 gyrA+ with GyrA S38F mutation; procedure, shortened: as §1
Salmonella typhimurium [13] = assay: Antimicrobial activity against Salmonella enterica serovar Typhimurium CHS18 with GyrA S38F mutation; procedure, shortened: as §1
Salmonella typhimurium [14] = assay: Antimicrobial activity against Salmonella enterica serovar Typhimurium CS3 with GyrA S83F, D87N, ParC S80I mutation; procedure, shortened: as §1
Salmonella typhimurium [15] = assay: Antimicrobial activity against Salmonella enterica serovar Typhimurium S21-1 GyrA S83F mutant; procedure, shortened: as §1
Salmonella typhimurium [16] = assay: Antimicrobial activity against Salmonella enterica serovar Typhimurium CS3 acrAB::Kan with GyrA S83F, D87N, ParC S80I mutation; procedure, shortened: as §1
Salmonella typhimurium [17] = assay: Antimicrobial activity against Salmonella enterica serovar Typhimurium CHS14 with GyrA D87G mutation; procedure, shortened: as §1
Salmonella typhimurium [18] = assay: Antimicrobial activity against Salmonella enterica serovar Typhimurium CHS38 acrAB::Kan with GyrA D87G mutation; procedure, shortened: as §1
Salmonella typhimurium [19] = assay: Antimicrobial activity against Salmonella enterica serovar Typhimurium S21-3 gyrA+ with ParC S80I mutation; procedure, shortened: as §1
Salmonella typhimurium [20] = assay: Antimicrobial activity against Salmonella enterica serovar Typhimurium CHS14 tolC::Kan with GyrA D87G mutant; procedure, shortened: as §1
Salmonella typhimurium [21] = assay: Antimicrobial activity against Salmonella enterica serovar Typhimurium CHS18 acrAB::Kan with GyrA S38F mutation; procedure, shortened: as §1
Salmonella typhimurium [22] = assay: Antimicrobial activity against Salmonella enterica serovar Typhimurium CS9 tolC::Kan with GyrA S83F, D87N, ParC S80I mutation; procedure, shortened: as §1
Salmonella typhimurium [23] = assay: Antimicrobial activity against Salmonella enterica serovar Typhimurium CS1 gyrA+ with GyrA S83F, D87N, ParC S80I mutation; procedure, shortened: as §1
Salmonella typhimurium [24] = assay: Antimicrobial activity against Salmonella enterica serovar Typhimurium CS1 with GyrA S83F, D87N, ParC S80I mutation; procedure, shortened: as §1
Salmonella typhimurium [25] = assay: Antimicrobial activity against Salmonella enterica serovar Typhimurium S21-1 gyrA+; procedure, shortened: as §1
Salmonella typhimurium [26] = assay: Antimicrobial activity against Salmonella enterica serovar Typhimurium S21-4 gyrA+ with ParC S80I mutation; procedure, shortened: as §1
Salmonella typhimurium [27] = assay: Antimicrobial activity against Salmonella enterica serovar Typhimurium S21 gyrA+; procedure, shortened: as §1
Salmonella typhimurium [28] = assay: Antimicrobial activity against Salmonella enterica serovar Typhimurium S21-2 with GyrA S83F, ParC S80I mutation; procedure, shortened: as §1
Salmonella typhimurium [29] = assay: Antimicrobial activity against Salmonella enterica serovar Typhimurium CHS18 tolC::Kan with GyrA S38F mutation; procedure, shortened: as §1
Salmonella typhimurium [30] = assay: Antimicrobial activity against Salmonella enterica serovar Typhimurium CS3 gyrA+ with GyrA S83F, D87N, ParC S80I mutation; procedure, shortened: as §1
Salmonella typhimurium [31] = assay: Antimicrobial activity against Salmonella enterica serovar Typhimurium S21-2 gyrA+ with ParC S80I mutation; procedure, shortened: as §1
Salmonella typhimurium [32] = assay: Antimicrobial activity against Salmonella enterica serovar Typhimurium S21-4 with GyrA S83F, ParC S80I mutation; procedure, shortened: as §1
Salmonella typhimurium [33] = assay: Antimicrobial activity against Salmonella enterica serovar Typhimurium CHS38 gyrA+ with GyrA D87G mutation; procedure, shortened: as §1
Salmonella typhimurium [34] = assay: Antimicrobial activity against Salmonella enterica serovar Typhimurium S21-3 with GyrA S83F, ParC S80I mutation; procedure, shortened: as §1
Salmonella typhimurium [35] = assay: Antimicrobial activity against Salmonella enterica serovar Typhimurium S21-4 tolC::Kan with GyrA S83F, ParC S80I mutation; procedure, shortened: as §1
Salmonella typhimurium [36] = assay: Antimicrobial activity against Salmonella enterica serovar Typhimurium S21 tolC::Kan; procedure, shortened: as §2
Salmonella typhimurium [37] = assay: Antimicrobial activity against Salmonella enterica serovar Typhimurium CS9 gyrA+ with GyrA S83F, D87N, ParC S80I mutation; procedure, shortened: as §1

Structure (SMILES) | MIC (Salmonella typhimurium [1]) [µg/mL] | MIC (Salmonella typhimurium [2]) [µg/mL] | MIC (Salmonella typhimurium [3]) [µg/mL] | MIC (Salmonella typhimurium [4]) [µg/mL] | MIC (Salmonella typhimurium [5]) [µg/mL] | MIC (Salmonella typhimurium [6]) [µg/mL] | MIC (Salmonella typhimurium [7]) [µg/mL] | MIC (Salmonella typhimurium [8]) [µg/mL] | MIC (Salmonella typhimurium [9]) [µg/mL] | MIC (Salmonella typhimurium [10]) [µg/mL] | MIC (Salmonella typhimurium [11]) [µg/mL] | MIC (Salmonella typhimurium [12]) [µg/mL] | MIC (Salmonella typhimurium [13]) [µg/mL] | MIC (Salmonella typhimurium [14]) [µg/mL] | MIC (Salmonella typhimurium [16]) [µg/mL] | MIC (Salmonella typhimurium [17]) [µg/mL] | MIC (Salmonella typhimurium [18]) [µg/mL] | MIC (Salmonella typhimurium [20]) [µg/mL] | MIC (Salmonella typhimurium [21]) [µg/mL] | MIC (Salmonella typhimurium [22]) [µg/mL] | also measured
CN(C)[C@@H]1C(O)=C(C(N)=O)C(=O)[C@@]2(O)C(O)=C3C(=O)c4c(O)cccc4[C@@](C)(O)[C@H]3C[C@@H]12 [TETRACYCLINE] | 32 (≈ 72 µM) | > 32 | 32 (≈ 72 µM) | > 32 | < 4 | > 32 | 32 (≈ 72 µM) | 16 (≈ 36 µM) | < 4 | > 32 | > 32 | 4 (≈ 9 µM) | 4 (≈ 9 µM) | > 32 | > 32 | > 32 | 16 (≈ 36 µM) | > 32 | 4 (≈ 9 µM) | 32 (≈ 72 µM) | MIC (Salmonella typhimurium [15]): 32 µg/mL (≈ 72 µM); MIC (Salmonella typhimurium [19]): > 32 µg/mL; MIC (Salmonella typhimurium [23]): > 32 µg/mL; MIC (Salmonella typhimurium [24]): > 32 µg/mL; MIC (Salmonella typhimurium [25]): 32 µg/mL (≈ 72 µM); MIC (Salmonella typhimurium [26]): > 32 µg/mL; MIC (Salmonella typhimurium [27]): < 4 µg/mL; MIC (Salmonella typhimurium [28]): > 32 µg/mL; MIC (Salmonella typhimurium [29]): 4 µg/mL (≈ 9 µM); MIC (Salmonella typhimurium [30]): > 32 µg/mL; MIC (Salmonella typhimurium [31]): > 32 µg/mL; MIC (Salmonella typhimurium [32]): > 32 µg/mL; MIC (Salmonella typhimurium [33]): 32 µg/mL (≈ 72 µM); MIC (Salmonella typhimurium [34]): > 32 µg/mL; MIC (Salmonella typhimurium [35]): 8 µg/mL (≈ 18 µM); MIC (Salmonella typhimurium [36]): < 4 µg/mL; MIC (Salmonella typhimurium [37]): > 32 µg/mL
O=C(N[C@H](CO)[C@H](O)c1ccc([N+](=O)[O-])cc1)C(Cl)Cl [CHLORAMPHENICOL] | > 32 | 8 (≈ 24.8 µM) | > 32 | > 32 | 8 (≈ 24.8 µM) | < 2 | 32 (≈ 99 µM) | 4 (≈ 12.4 µM) | < 2 | > 32 | > 32 | 4 (≈ 12.4 µM) | 8 (≈ 24.8 µM) | > 32 | > 32 | 8 (≈ 24.8 µM) | 4 (≈ 12.4 µM) | < 2 | 2 (≈ 6.19 µM) | > 32 | MIC (Salmonella typhimurium [23]): > 32 µg/mL; MIC (Salmonella typhimurium [24]): > 32 µg/mL; MIC (Salmonella typhimurium [25]): > 32 µg/mL; MIC (Salmonella typhimurium [27]): 8 µg/mL (≈ 24.8 µM); MIC (Salmonella typhimurium [29]): 2 µg/mL (≈ 6.19 µM); MIC (Salmonella typhimurium [30]): > 32 µg/mL; MIC (Salmonella typhimurium [33]): 32 µg/mL (≈ 99 µM); MIC (Salmonella typhimurium [35]): 32 µg/mL (≈ 99 µM); MIC (Salmonella typhimurium [36]): < 2 µg/mL; MIC (Salmonella typhimurium [37]): > 32 µg/mL
CC1(C)S[C@@H]2[C@H](NC(=O)[C@H](N)c3ccccc3)C(=O)N2[C@H]1C(=O)O [AMPICILLIN] | > 32 | < 1 | > 32 | > 32 | 2 (≈ 5.72 µM) | < 1 | > 32 | > 32 | < 1 | > 32 | > 32 | 2 (≈ 5.72 µM) | 2 (≈ 5.72 µM) | > 32 | > 32 | < 1 | > 32 | < 1 | 1 (≈ 2.86 µM) | > 32 | MIC (Salmonella typhimurium [23]): > 32 µg/mL; MIC (Salmonella typhimurium [24]): > 32 µg/mL; MIC (Salmonella typhimurium [25]): > 32 µg/mL; MIC (Salmonella typhimurium [27]): 2 µg/mL (≈ 5.72 µM); MIC (Salmonella typhimurium [29]): 1 µg/mL (≈ 2.86 µM); MIC (Salmonella typhimurium [30]): > 32 µg/mL; MIC (Salmonella typhimurium [33]): > 32 µg/mL; MIC (Salmonella typhimurium [36]): < 1 µg/mL; MIC (Salmonella typhimurium [37]): > 32 µg/mL
